Source: ChEMBL document CHEMBL5104216, “Fragment-Sized Thiazoles in Fragment-Based Drug Discovery Campaigns: Friend or Foe?” (ACS Med Chem Lett, 2022)

What was measured:
[1] = target: UDP-N-acetylglucosamine 1-carboxyvinyltransferase (Escherichia coli K-12) (UniProt P0A749); experiment: Inhibition of recombinant Escherichia coli MurA assessed as residual activity at 500 uM using UDP-N-acetylglucosamine as substrate preincubated for 30 mins followed by substrate addition and measured by malachite green based colorimetric assay relative to control
UDP-N-acetylglucosamine 1-carboxyvinyltransferase (Escherichia coli K-12), sequence (P0A749 whole entry): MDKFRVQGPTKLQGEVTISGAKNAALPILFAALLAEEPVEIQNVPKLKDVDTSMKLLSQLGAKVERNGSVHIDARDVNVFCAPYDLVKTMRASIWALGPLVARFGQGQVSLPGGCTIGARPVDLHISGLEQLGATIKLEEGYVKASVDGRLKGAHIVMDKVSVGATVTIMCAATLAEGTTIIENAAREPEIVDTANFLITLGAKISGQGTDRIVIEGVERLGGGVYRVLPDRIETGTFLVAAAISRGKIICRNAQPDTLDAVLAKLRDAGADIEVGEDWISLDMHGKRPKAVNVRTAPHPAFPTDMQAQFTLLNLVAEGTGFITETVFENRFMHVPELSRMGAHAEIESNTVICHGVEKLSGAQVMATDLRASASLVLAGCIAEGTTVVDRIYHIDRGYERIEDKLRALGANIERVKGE
Outline: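 E. coli MurA at 500–625 μM with 30 min preincubation before substrate addition. Malachite green colorimetric read-out. Activity threshold was <50% residual activity.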

[2] = target: UDP-N-acetylglucosamine 1-carboxyvinyltransferase (Escherichia coli K-12) (UniProt P0A749); experiment: Inhibition of recombinant Escherichia coli MurA assessed as residual activity at 500 uM using UDP-N-acetylglucosamine as substrate and measured by malachite green based colorimetric assay relative to control
Outline: (§1)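 Screened at 500–625 μM with malachite green colorimetric read-out. Activity threshold was <50% residual activity.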

[3] = Redox activity of compound assessed as redox index at 100 uM measured by H2DCFDA assay; format: physicochemical
Outline: (§2)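 Reactive oxygen species, with or without the reducing agent TCEP, detected with the fluorescent probe H2DCFDA. Compound spectral interference (autofluorescence) checked under the assay conditions.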

[4] = target: D-alanine--D-alanine ligase B (Escherichia coli K-12) (UniProt P07862); experiment: Inhibition of recombinant Escherichia coli DdlB assessed as residual activity at 500 uM using D-alanine as substrate incubated for 20 mins and measured by malachite green based colorimetric assay relative to control; outline: as §1
[5] = Redox activity of compound assessed as redox index at 10 uM measured by resazurin assay; format: physicochemical
Outline: (§3)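 Free radicals formed by redox cycling with DTT detected with resazurin by fluorimetric read-out. Spectral interference checked.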

[6] = Redox activity of compound assessed as redox index at 1 uM measured by resazurin assay; format: physicochemical; outline: as §3
[7] = Redox activity of compound assessed as redox index at 100 uM measured by HRP-PR assay; format: physicochemical
Outline: (§4)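 H2O2 from redox cycling, with or without DTT, detected with horseradish peroxidase-phenol red (HRP-PR).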

[8] = target: Replicase polyprotein 1ab (Severe acute respiratory syndrome coronavirus 2) (UniProt P0DTD1); experiment: Inhibition of recombinant SARS-CoV-2 3CLpro expressed in Escherichia coli NiCo21(DE3) assessed as residual activity at 500 uM using DABCYL-KTSAVLQSGFRKME-EDANS as substrate preincubated for 30 mins followed by substrate addition and measured by FRET assay relative to control
Outline: (§5)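 Kinetic fluorescence read-out of cleavage of a FRET substrate carrying a DABCYL–EDANS pair. Compounds were tested at 500–625 μM, and <50% residual activity was taken as the activity threshold. To exclude false positives, absorbance at the excitation and emission wavelengths and autofluorescence of the compounds were measured.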

[9] = Redox activity of compound assessed as redox index at 100 uM in presence of 100 uM TCEP measured by H2DCFDA assay; format: physicochemical; outline: as §2
[10] = Thiol reactivity of compound measured by TNB2- assay; format: physicochemical
Outline: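 Reactivity toward the thiol surrogate TNB2– in a nonproteinaceous setting without TCEP. Reversibility tested by adding TCEP and checking that absorbance was restored.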

[11] = target: Replicase polyprotein 1ab (Severe acute respiratory syndrome coronavirus 2) (UniProt P0DTD1); experiment: Inhibition of recombinant SARS-CoV-2 3CLpro expressed in Escherichia coli NiCo21(DE3) assessed as residual activity at 500 uM using DABCYL-KTSAVLQSGFRKME-EDANS as substrate preincubated for 30 mins in presence of 1mM DTT followed by substrate addition and measured by FRET assay relative to control; outline: as §5
[12] = test system: Mycobacterium tuberculosis; experiment: Inhibition of Mycobacterium tuberculosis MetAP1a assessed as residual activity at 625 uM using L-methionine 7-amido-4-methylcoumarin as fluorogenic substrate and measured by fluorescence based assay
Outline: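 Kinetic fluorescence assay in which the enzyme hydrolyses L-methionine 7-amido-4-methylcoumarin to fluorescent 7-amino-4-methylcoumarin. Compounds were tested at 500–625 μM, and activity was called at <50% residual activity. Spectral interference was checked by measuring absorbance at the excitation and emission wavelengths and compound autofluorescence.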

[13] = target: UDP-N-acetylglucosamine 1-carboxyvinyltransferase (Escherichia coli K-12) (UniProt P0A749); experiment: Inhibition of recombinant Escherichia coli MurA assessed as residual activity at 500 uM using UDP-N-acetylglucosamine as substrate preincubated for 30 mins in presence of 1 mM DTT followed by substrate addition and measured by malachite green based colorimetric assay relative to control
[14] = Redox activity of compound assessed as redox index at 100 uM in presence of 1 mM DTT measured by HRP-PR assay; format: physicochemical; outline: as §4
[15] = Aqueous stability of the compound at pH 7.4 measured after 60 mins by spectrophotometric analysis; format: physicochemical; details: buffer, pH 7.4, 1 h
Outline: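 Followed by spectrophotometry as changes in the compound absorption spectrum over time in 50 mM Tris-HCl pH 7.4, 0.5 mM EDTA, read after 60 min in 96-well microplate format. Compounds with low absorbance were not evaluated.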

Brc1nncs1
Activity [1]: 143%
Activity [2]: 47%
Activity_index [3]: 1
Activity [4]: 93%
Activity_index [5]: 0.9
Activity_index [6]: 0.9
Activity_index [7]: 1
Activity [8]: 5.1%
Activity_index [9]: 1.2
Activity [10]: Active
Activity [11]: 78.3%
Activity [12]: 106%
Activity [13]: 114%
Activity_index [14]: 1

Nc1nc(C(=O)O)cs1
Activity [1]: 0%
Activity [2]: 1.6%
Activity_index [3]: 2.1
Activity [4]: 96%
Activity_index [5]: 1.1
Activity_index [6]: 1
Activity_index [7]: 1
Activity [8]: 14.2%
Activity_index [9]: 1.6
Activity [10]: Active
Activity [11]: 84.9%
Activity [12]: 155%
Activity [13]: 107%
Activity_index [14]: 1

CCOC(=O)Cc1csc(N)n1
Activity [1]: 66.3%
Activity [2]: 85.5%
Activity_index [3]: 1.2
Activity [4]: 94%
Activity_index [5]: 1
Activity_index [6]: 0.9
Activity_index [7]: 1
Activity [8]: 103%
Activity_index [9]: 1
Activity [11]: 82.1%
Activity [12]: 132%
Activity [13]: 88.1%
Stability [15]: Stable
Activity_index [14]: 1

Cc1nc(-c2ccc(C(=O)O)cc2)cs1
Activity [1]: 113%
Activity [2]: 102%
Activity_index [3]: 0.9
Activity [4]: 94%
Activity_index [5]: 1.1
Activity_index [6]: 0.9
Activity_index [7]: 1
Activity [8]: 149%
Activity_index [9]: 0.9
Activity [11]: 81.2%
Activity [12]: 136%
Activity [13]: 101%
Stability [15]: Stable
Activity_index [14]: 1

Nc1nnc(C2CC2)s1
Activity [1]: 2.2%
Activity [2]: 3.5%
Activity_index [3]: 1.2
Activity [4]: 96%
Activity_index [5]: 0.9
Activity_index [6]: 0.9
Activity_index [7]: 1.1
Activity [8]: 34.2%
Activity_index [9]: 1.2
Activity [11]: 79.3%
Activity [12]: 92.5%
Activity [13]: 99.8%
Stability [15]: Stable
Activity_index [14]: 1.1

O=C(O)c1scnc1Br
Activity [1]: 83.1%
Activity [2]: 99.5%
Activity_index [3]: 1.1
Activity [4]: 96%
Activity_index [5]: 0.9
Activity_index [6]: 0.9
Activity_index [7]: 1
Activity [8]: 135%
Activity_index [9]: 1.1
Activity [11]: 80.1%
Activity [12]: 122%
Activity [13]: 111%
Stability [15]: Stable
Activity_index [14]: 1

Cc1cnc(Br)s1
Activity [1]: 8.2%
Activity [2]: 45.2%
Activity_index [3]: 0.9
Activity [4]: 77%
Activity_index [5]: 1
Activity_index [6]: 0.9
Activity_index [7]: 1
Activity [8]: 19.8%
Activity_index [9]: 0.9
Activity [10]: Active
Activity [11]: 79.1%
Activity [12]: 116%
Activity [13]: 105%
Activity_index [14]: 1

CCOC(=O)c1csc(Br)n1
Activity [1]: 84%
Activity [2]: 89.8%
Activity_index [3]: 1
Activity [4]: 97%
Activity_index [5]: 1
Activity_index [6]: 0.9
Activity_index [7]: 1
Activity [8]: 71.7%
Activity_index [9]: 0.9
Activity [11]: 80.7%
Activity [12]: 90.8%
Activity [13]: 100%
Stability [15]: Stable
Activity_index [14]: 1

COC(=O)c1csc(Br)n1
Activity [1]: 117%
Activity [2]: 106%
Activity_index [3]: 0.8
Activity [4]: 95%
Activity_index [5]: 0.8
Activity_index [6]: 1.4
Activity_index [7]: 1
Activity [8]: 73.7%
Activity_index [9]: 0.9
Activity [11]: 68.6%
Activity [12]: 88.2%
Activity [13]: 104%
Stability [15]: Stable
Activity_index [14]: 1

Brc1cnc(Br)s1
Activity [1]: 0%
Activity [2]: 13.1%
Activity_index [3]: 0.7
Activity [4]: 91%
Activity_index [5]: 0.9
Activity_index [6]: 0.9
Activity_index [7]: 1
Activity [8]: 17.1%
Activity_index [9]: 1
Activity [10]: Active
Activity [11]: 79.9%
Activity [12]: 71.7%
Activity [13]: 99%
Activity_index [14]: 1

Cc1csc(N)n1
Activity [1]: 93.3%
Activity [2]: 99.3%
Activity_index [3]: 1
Activity [4]: 90%
Activity_index [5]: 1
Activity_index [6]: 0.9
Activity_index [7]: 1
Activity [8]: 96.7%
Activity_index [9]: 0.8
Activity [11]: 82.4%
Activity [12]: 123%
Activity [13]: 102%
Stability [15]: Stable
Activity_index [14]: 1

O=C(O)c1csc(-c2ccncc2)n1
Activity [1]: 90.4%
Activity [2]: 103%
Activity_index [3]: 1
Activity [4]: 96%
Activity_index [5]: 1
Activity_index [6]: 1
Activity_index [7]: 1
Activity [8]: 98%
Activity_index [9]: 1.1
Activity [11]: 94.4%
Activity [12]: 93.4%
Activity [13]: 106%
Stability [15]: Stable
Activity_index [14]: 1

COC(=O)C(=O)Nc1ncc(Br)s1
Activity [1]: 37.2%
Activity [2]: 81.7%
Activity_index [3]: 0.8
Activity [4]: 94%
Activity_index [5]: 1.1
Activity_index [6]: 0.9
Activity_index [7]: 1
Activity [8]: 89.5%
Activity_index [9]: 0.8
Activity [11]: 66.2%
Activity [12]: 156%
Activity [13]: 112%
Stability [15]: Unstable
Activity_index [14]: 1

Nc1nccs1 [AMINOTHIAZOLE]
Activity [1]: 39.7%
Activity [2]: 88%
Activity_index [3]: 0.8
Activity [4]: 95%
Activity_index [5]: 0.9
Activity_index [6]: 0.9
Activity_index [7]: 1
Activity [8]: 86.1%
Activity_index [9]: 0.9
Activity [11]: 82.5%
Activity [12]: 94.6%
Activity [13]: 105%
Stability [15]: Stable
Activity_index [14]: 1

Nc1nc(CC(=O)O)cs1
Activity [1]: 79.4%
Activity [2]: 90.8%
Activity_index [3]: 1.1
Activity [4]: 96%
Activity_index [5]: 1
Activity_index [6]: 0.9
Activity_index [7]: 1.1
Activity [8]: 105%
Activity_index [9]: 0.9
Activity [11]: 84.2%
Activity [12]: 125%
Activity [13]: 99.2%
Stability [15]: Stable
Activity_index [14]: 1

COC(=O)c1cnc(Br)s1
Activity [1]: 93%
Activity [2]: 96.6%
Activity_index [3]: 1
Activity [4]: 96%
Activity_index [5]: 1.1
Activity_index [6]: 1
Activity_index [7]: 1
Activity [8]: 100%
Activity_index [9]: 1.1
Activity [11]: 92.9%
Activity [12]: 99.2%
Activity [13]: 102%
Stability [15]: Stable
Activity_index [14]: 1

COC(=O)CC(=O)Nc1ncc(Br)s1
Activity [1]: 60.9%
Activity [2]: 97.9%
Activity_index [3]: 1.2
Activity [4]: 88%
Activity_index [5]: 0.9
Activity_index [6]: 1
Activity_index [7]: 1
Activity [8]: 95.3%
Activity_index [9]: 1
Activity [11]: 86%
Activity [12]: 78.2%
Activity [13]: 107%
Stability [15]: Stable
Activity_index [14]: 1
